Experiment [1] deals with NAD(P)H dehydrogenase [quinone] 1 (Mus musculus) (UniProt Q64669). Kind of experiment: Induction of QR1 activity in mouse Hepa-1c1c7 cells assessed as induction ratio at 50 uM after 48 hrs by MTT assay relative to control. It is filed as cell-based. The procedure, abridged:
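QR1 induction is reported as the induction ratio, meaning activity relative to control, measured at a test concentration of 50 μM.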
Background: Tetrazolium assays rely on reduction of a dye to a coloured formazan, in cell work by metabolically active cells.

The target in experiment [2] is T1, Aromatase (Homo sapiens, UniProt P11511).
T1 sequence (P11511 whole entry): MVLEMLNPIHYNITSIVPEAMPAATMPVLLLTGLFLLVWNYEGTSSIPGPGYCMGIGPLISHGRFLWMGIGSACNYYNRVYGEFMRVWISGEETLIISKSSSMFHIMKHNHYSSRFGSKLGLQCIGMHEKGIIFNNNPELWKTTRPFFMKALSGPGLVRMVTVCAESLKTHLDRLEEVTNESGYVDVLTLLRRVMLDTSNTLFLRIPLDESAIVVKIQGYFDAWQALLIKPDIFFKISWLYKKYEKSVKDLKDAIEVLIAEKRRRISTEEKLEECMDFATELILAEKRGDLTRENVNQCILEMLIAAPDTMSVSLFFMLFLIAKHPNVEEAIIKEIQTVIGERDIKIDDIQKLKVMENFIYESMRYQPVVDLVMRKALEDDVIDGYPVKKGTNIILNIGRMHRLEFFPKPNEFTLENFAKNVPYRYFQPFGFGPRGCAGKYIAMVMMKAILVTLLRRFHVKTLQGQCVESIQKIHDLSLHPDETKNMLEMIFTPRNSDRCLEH
Kind of experiment: Inhibition of CYP19A1 (unknown origin) at 50 uM preincubated with NADPH followed by DBF substrate addition after 30 mins by fluorescence based assay relative to control. The essentials:
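Aromatase inhibition was screened at 50 μM test concentration. Activity is expressed as percent inhibition relative to vehicle-treated controls.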

In experiment [3] the target is T1, Aromatase. Kind of experiment: Inhibition of CYP19A1 (unknown origin) preincubated with NADPH followed by DBF substrate addition after 30 mins by fluorescence based assay.
The target of experiment [4] is NAD(P)H dehydrogenase [quinone] 1 (Mus musculus) (UniProt Q64669). Description: Induction of QR1 activity in mouse Hepa-1c1c7 cells assessed as drug concentration required to double enzyme activity after 48 hrs by MTT assay. Format: cell-based. The essentials:
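CD is the concentration that doubles QR1 activity. It was determined only for compounds whose induction ratio at 50 μM exceeded 2.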

NAD(P)H dehydrogenase [quinone] 1 (Mus musculus), sequence (Q64669 whole entry): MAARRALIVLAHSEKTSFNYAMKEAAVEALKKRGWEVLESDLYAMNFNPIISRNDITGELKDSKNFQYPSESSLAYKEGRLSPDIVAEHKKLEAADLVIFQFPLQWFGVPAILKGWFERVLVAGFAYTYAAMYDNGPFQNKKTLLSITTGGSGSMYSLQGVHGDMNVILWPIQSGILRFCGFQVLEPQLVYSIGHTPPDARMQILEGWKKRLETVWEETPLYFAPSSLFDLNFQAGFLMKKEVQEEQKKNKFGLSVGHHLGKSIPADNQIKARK

On to `COc1ccc(-c2cc3ccccc3[nH]2)cc1`, for which the Ratio in experiment [1] was found to be 1.56. The same molecule gave an inhibition at 50 µM on Aromatase [2] of 0%.
In the case of `O=[N+]([O-])c1ccc2[nH]c(-c3ccccc3)cc2c1`, in experiment [1], the Ratio amounted to 3.92. For the same molecule, at Aromatase [3], the IC50 was determined as 9 µM. Moreover, the CD in experiment [4] was found to be 5.76 µM. In addition, the inhibition at 50 µM at Aromatase [2] was 77.7%.
Take `Brc1ccc2[nH]c(-c3ccccc3)cc2c1`: the Ratio in experiment [1] turned out to be 5.5. In addition, the IC50 on Aromatase [3] is 39.7 µM. In experiment [4], the CD turned out to be 6.76 µM. The molecule also yielded an inhibition at 50 µM on Aromatase [2] of 58.1%.
Turning to `N#Cc1ccc2[nH]c(-c3ccccc3)cc2c1`, the Ratio in experiment [1] came out at 1.06. At Aromatase [3], this molecule came in with an IC50 of 3.34 µM. Also, at 50 µM the inhibition against Aromatase [2] was 82.3%.
For `Nc1ccc2[nH]c(-c3ccc(Cl)c(Cl)c3)cc2c1`, the Ratio in experiment [1] was 4.9. The CD in experiment [4] worked out at 10.3 µM. On Aromatase [2], this molecule showed an inhibition at 50 µM of 21.4%.
The like results for `Cn1c(-c2ccc(Cl)c(Cl)c2)cc2cc(N)ccc21` were, in that order, 2.14, 46.7 µM and 42%.
In the case of `COCn1c(-c2ccccc2)cc2ccccc21`, the Ratio in experiment [1] is 1.9. Besides, on Aromatase [2], the inhibition at 50 µM came to 20.2%.
As to `Brc1ccc(-c2cc3ccccc3[nH]2)cc1`, in experiment [1], the Ratio was 2.8. Moreover, the CD in experiment [4] was 5.1 µM. At Aromatase [2], this molecule had an inhibition at 50 µM of 4.8%.
The like results for `Cn1c(-c2ccc(Cl)c(Cl)c2)cc2ccccc21` were, in that order, 4.4, 2.1 µM and 20%.
With `N#Cc1ccc2[nH]c(-c3cccnc3)cc2c1`, the Ratio in experiment [1] was 2.1. Besides, the midpoint of inhibition against Aromatase [3], the IC50, lay at 11.5 µM. Further, the CD in experiment [4] was found to be 31.2 µM. This molecule also registered an inhibition at 50 µM at Aromatase [2] of 93.7%.
For the molecule `c1ccc(C2Cc3ccccc3N2)cc1` (stereo not drawn), the Ratio in experiment [1] was found to be 1.8. Further, at 50 µM the inhibition on Aromatase [2] was 49%.
Take `Clc1cccc(-c2cc3ccccc3[nH]2)c1`: in experiment [1], the Ratio amounted to 5.2. For the same molecule, the CD in experiment [4] was 2.17 µM. Besides, on Aromatase [2], at 50 µM the inhibition was 24.1%.
The like results for `Clc1ccc2cc(-c3ccccc3)[nH]c2c1` were, in that order, 4.25, 6.8 µM and 13.6%.
Consider `O/N=C/c1c(-c2ccccc2)[nH]c2ccccc12`, for which the Ratio in experiment [1] turned out to be 3.1. In addition, the CD in experiment [4] was determined as 11.7 µM. The same molecule had an inhibition at 50 µM on Aromatase [2] of 40.4%.
As for `CO/N=C/c1c(-c2ccccc2)[nH]c2ccccc12`, the Ratio in experiment [1] came out at 1.3. In addition, the inhibition at 50 µM against Aromatase [2] is 24.7%.
For `c1cncc(-c2cc3ccccc3[nH]2)c1`, the Ratio in experiment [1] worked out at 1.14. At Aromatase [3], this molecule gave a 50% inhibitory concentration (IC50) of 3.05 µM. This molecule also showed an inhibition at 50 µM against Aromatase [2] of 81.5%.
On to `Clc1ccc2[nH]c(-c3ccccc3)cc2c1`, for which the Ratio in experiment [1] was 5.1. The IC50 at Aromatase [3] is 22.8 µM. The CD in experiment [4] worked out at 5.5 µM. At Aromatase [2], the inhibition at 50 µM worked out at 70.5%.
Take `Cn1c(-c2ccccc2)cc2cc([N+](=O)[O-])ccc21`: the Ratio in experiment [1] was found to be 0.89. Moreover, half-maximal inhibition at Aromatase [3] (IC50) required 3.88 µM. Also, the inhibition at 50 µM against Aromatase [2] stood at 77%.
With `CN(C)c1ccc(-c2cc3ccccc3[nH]2)cc1`, in experiment [1], the Ratio worked out at 1.21. Also, the inhibition at 50 µM against Aromatase [2] came to 0%.
The like results for `Clc1ccccc1-c1cc2ccccc2[nH]1` were, in that order, 1.4 and 21.5%.
The like results for `C(=N\OCc1ccccc1)/c1c(-c2ccccc2)[nH]c2ccccc12` were, in that order, 0.5 and 23.2%.
`COc1cc(OC)cc(-c2cc3ccccc3[nH]2)c1`: in experiment [1], the Ratio was 3.75. Besides, in experiment [4], the CD amounted to 1.12 µM. Besides, testing at 50 µM against Aromatase [2] gave an inhibition of 9.18%.
In the case of `Cc1ccccc1-c1cc2cc([N+](=O)[O-])ccc2[nH]1`, in experiment [1], the Ratio came to 0.78. The molecule further returned an IC50 against Aromatase [3] of 6.87 µM. At Aromatase [2], this molecule yielded an inhibition at 50 µM of 71.5%.
Take `Nc1ccccc1C#Cc1cc(F)cc(F)c1`: in experiment [1], the Ratio is 1.48. Testing at 50 µM on Aromatase [2] gave an inhibition of 9.27%.
On to `Fc1cc(F)cc(-c2cc3ccccc3[nH]2)c1`, for which the Ratio in experiment [1] was 0.58. At Aromatase [2], this molecule gave an inhibition at 50 µM of 11%.
The like results for `COc1cccc(-c2cc3ccccc3[nH]2)c1` were, in that order, 1.3 and 48.4%.
As to `CC(C)(C)OC(=O)n1c(-c2ccccc2)cc2ccccc21`, the Ratio in experiment [1] was 1. This molecule also showed an inhibition at 50 µM against Aromatase [2] of 11.9%.
Consider `Nc1ccc(-c2cc3ccccc3[nH]2)cc1`, for which the Ratio in experiment [1] stood at 0.56. In addition, at Aromatase [2], the inhibition at 50 µM turned out to be 46.2%.
Molecule `c1ccc(-c2nc3ccccc3[nH]2)cc1` registered an inhibition at 50 µM on Aromatase [2] of 7.64%.
Consider `FC(F)(F)Oc1ccc(-c2cc3ccccc3[nH]2)cc1`, for which the Ratio in experiment [1] was 2.48. In experiment [4], the CD stood at 29.1 µM. The inhibition at 50 µM against Aromatase [2] is 1.86%.
`Cc1ccc2cc(-c3ccccc3)[nH]c2c1`: the Ratio in experiment [1] stood at 1. In addition, 50 µM produced 32.4% inhibition at Aromatase [2].
Take `C#CCn1c(-c2ccccc2)cc2ccccc21`: the Ratio in experiment [1] is 0.87. At 50 µM the inhibition against Aromatase [2] was 26.3%.
The like results for `Clc1ccc(-c2cc3ccccc3[nH]2)cc1Cl` were, in that order, 0.57 and 22.6%.
The like results for `Cn1c(-c2ccc(Cl)c(Cl)c2)cc2cc([N+](=O)[O-])ccc21` were, in that order, 1.56 and 34%.
The like results for `Cc1ccccc1-c1cc2ccccc2[nH]1` were, in that order, 0.54 and 27.1%.
Consider `c1ccc2[nH]c(-c3ccsc3)cc2c1`, for which the Ratio in experiment [1] worked out at 0.67. This molecule also yielded an inhibition at 50 µM against Aromatase [2] of 22%.
On Aromatase [2], `c1ccc(-c2cc3ccccc3[nH]2)cc1` [2-PHENYL-1H-INDOLE] displayed an inhibition at 50 µM of 27.8%.
Turning to `Nc1cccc(-c2cc3ccccc3[nH]2)c1`, the Ratio in experiment [1] was 2.7. Moreover, the CD in experiment [4] was found to be 18.4 µM. At Aromatase [2], this molecule registered an inhibition at 50 µM of 26.7%.
Turning to `O=[N+]([O-])c1ccc2[nH]c(-c3cccnc3)cc2c1`, the Ratio in experiment [1] was determined as 1.7. The molecule also registered an inhibition at 50 µM on Aromatase [2] of 27.9%.
The like results for `COc1ccc2ccc(-c3cc4ccccc4[nH]3)cc2c1` were, in that order, 0.74 and 0.07%.
In the case of `Clc1ccc(-c2cc3ccccc3[nH]2)cc1`, the CD in experiment [4] was determined as 2.75 µM. In addition, the inhibition at 50 µM on Aromatase [2] is 15.8%.
For `CCCCCc1ccc(-c2cc3ccccc3[nH]2)cc1`, the Ratio in experiment [1] came to 0.78. In addition, on Aromatase [2], testing at 50 µM gave an inhibition of 0%.
As to `O=[N+]([O-])c1ccc2[nH]c(-c3ccc(Cl)c(Cl)c3)cc2c1`, the Ratio in experiment [1] amounted to 1.07. On Aromatase [2], at 50 µM the inhibition was 7.59%.
The like results for `c1ccc(Cn2c(-c3ccccc3)cc3ccccc32)cc1` were, in that order, 0.37 and 0%.
The like results for `Nc1ccc2[nH]c(-c3ccccc3)cc2c1` were, in that order, 0.72 and 41.4%.
In the case of `Cc1ccc(-c2cc3ccccc3[nH]2)cc1`, the Ratio in experiment [1] was determined as 5.2. Moreover, the CD in experiment [4] amounted to 6.4 µM. This molecule gave an inhibition at 50 µM on Aromatase [2] of 9.33%.
With `Cn1c(-c2ccccc2)cc2ccccc21`, the Ratio in experiment [1] came to 0.5. Besides, at Aromatase [2], at 50 µM the inhibition was 0%.
As to `Fc1ccc(-c2cc3ccccc3[nH]2)cc1`, the Ratio in experiment [1] came to 2.73. The CD in experiment [4] was 17.8 µM. The same molecule displayed an inhibition at 50 µM on Aromatase [2] of 21.8%.

The term inhibition denotes the change of the read-out against control, counted positive when it falls. Read a high inhibition as a response far below the control. The IC50 is the concentration that inhibits the measured activity by half. Read a high IC50 as weaker potency.

These data come from ChEMBL document CHEMBL4184169, “Structure-activity relationships and docking studies of synthetic 2-arylindole derivatives determined with aromatase and quinone reductase 1” (Bioorg Med Chem Lett, 2017).
